In ChEMBL document CHEMBL1153560, “In vitro activities of doripenem and six comparator drugs against 423 aerobic and anaerobic bacterial isolates from infected diabetic foot wounds” (2008):
≈ marks a conversion by molar mass, not a printed value.

How the values were obtained:
Format in all cases: functional
[1] = system: Streptococcus dysgalactiae subsp. equisimilis; test: Antibacterial activity against Streptococcus dysgalactiae subsp. equisimilis isolated from patient with diabetic foot infection assessed as percent resistant isolates after 18 to 24 hrs by broth microdilution method
Outline: (§1)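 Streptococci subcultured on Trypticase soy blood agar and tested by broth microdilution in cation-adjusted Mueller-Hinton broth with lysed horse blood. In-house twofold dilution trays stored at −70°C. About 5 × 10^5 CFU/ml final inoculum from overnight colonies. Read after 18 to 24 h at 37°C.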

Corynebacterium simulans [2] = test: Antibacterial activity against Corynebacterium simulans isolated from patient with diabetic foot infection after 48 hrs by broth microdilution method
Outline: (§2)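 Isolates were subcultured on Trypticase soy blood agar. Broth microdilution used cation-adjusted Mueller-Hinton broth with lysed horse blood, in-house trays of twofold drug dilutions stored at −70°C. Colonies from overnight growth gave a final inoculum of about 5 × 10^5 CFU/ml. Trays were read after 18 to 24 h at 37°C, up to 48 h for some strains.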

[3] = system: Corynebacterium urealyticum; test: Antibacterial activity against Corynebacterium urealyticum isolated from patient with diabetic foot infection after 48 hrs by broth microdilution method; outline: as §2
[4] = system: Staphylococcus epidermidis; test: Antibacterial activity against Staphylococcus epidermidis isolated from patient with diabetic foot infection after 18 to 24 hrs by broth microdilution method
Outline: (§3)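 Isolates were subcultured on Trypticase soy blood agar and tested by broth microdilution in cation-adjusted Mueller-Hinton broth. In-house trays of twofold drug dilutions were stored at −70°C. Overnight colonies gave a final inoculum of about 5 × 10^5 CFU/ml. Plates were read after 18 to 24 h at 37°C.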

Streptococcus agalactiae = test: Antibacterial activity against Streptococcus agalactiae isolated from patient with diabetic foot infection assessed as percent resistant isolates after 18 to 24 hrs by broth microdilution method; outline: as §1
Providencia rettgeri [5] = test: Antibacterial activity against Proteus rettgeri isolated from patient with diabetic foot infection assessed as percent resistant isolates after 18 to 24 hrs by broth microdilution method
Outline: (§4)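 Aerobes subcultured on Trypticase soy blood agar, then broth microdilution in cation-adjusted Mueller-Hinton broth. Trays prepared in-house with twofold dilutions and stored at −70°C. Overnight colonies suspended to about 5 × 10^5 CFU/ml final. Read after 18 to 24 h at 37°C. QC strains included S. aureus ATCC 29213 and E. coli ATCC 25922.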

Staphylococcus aureus [6] = test: Antibacterial activity against methicillin-sensitive Staphylococcus aureus isolated from patient with diabetic foot infection after 18 to 24 hrs by broth microdilution method
Outline: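 Subcultured on Trypticase soy blood agar, then broth microdilution in cation-adjusted Mueller-Hinton broth. Trays were made in-house with serial twofold drug dilutions and stored at −70°C. Inoculum was colonies from overnight growth, final approximately 5 × 10^5 CFU/ml. MIC was read after 18 to 24 h at 37°C. QC strains: S. aureus ATCC 29213 and E. coli ATCC 25922.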

[7] = system: Corynebacterium minutissimum; test: Antibacterial activity against Corynebacterium minutissimum isolated from patient with diabetic foot infection after 48 hrs by broth microdilution method; outline: as §2
[8] = system: Corynebacterium amycolatum; test: Antibacterial activity against Corynebacterium amycolatum isolated from patient with diabetic foot infection after 48 hrs by broth microdilution method; outline: as §2
Enterobacter cloacae = test: Antibacterial activity against Enterobacter cloacae isolated from patient with diabetic foot infection assessed as percent resistant isolates after 18 to 24 hrs by broth microdilution method; outline: as §4
[9] = system: Corynebacterium aurimucosum; test: Antibacterial activity against Corynebacterium aurimucosum isolated from patient with diabetic foot infection after 48 hrs by broth microdilution method; outline: as §2
[10] = system: Streptococcus dysgalactiae subsp. equisimilis; test: Antibacterial activity against Streptococcus dysgalactiae subsp. equisimilis isolated from patient with diabetic foot infection after 18 to 24 hrs by broth microdilution method
Outline: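 Streptococcal isolates were subcultured on Trypticase soy blood agar. Broth microdilution used cation-adjusted Mueller-Hinton broth with lysed horse blood, in in-house trays of serial twofold drug dilutions stored at −70°C. Overnight colonies were suspended to a final inoculum of approximately 5 × 10^5 CFU/ml. MIC was read after 18 to 24 h incubation at 37°C.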

Staphylococcus aureus [11] = test: Antibacterial activity against methicillin-resistant Staphylococcus aureus isolated from patient with diabetic foot infection assessed as percent resistant isolates after 18 to 24 hrs by broth microdilution method
Outline: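 Isolates grown on Trypticase soy blood agar, then tested by broth microdilution in unsupplemented cation-adjusted Mueller-Hinton broth. In-house trays held serial twofold drug dilutions and were stored at −70°C. Overnight colonies were suspended to a final inoculum near 5 × 10^5 CFU/ml, and trays read after 18–24 h at 37°C. QC strains: S. aureus ATCC 29213, E. coli ATCC 25922.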

[12] = system: Staphylococcus epidermidis; test: Antibacterial activity against Staphylococcus epidermidis isolated from patient with diabetic foot infection assessed as percent resistant isolates after 18 to 24 hrs by broth microdilution method; outline: as §4
Pseudomonas aeruginosa [13] = test: Antibacterial activity against Pseudomonas aeruginosa isolated from patient with diabetic foot infection after 18 to 24 hrs by broth microdilution method; outline: as §3
Proteus vulgaris = test: Antibacterial activity against Proteus vulgaris isolated from patient with diabetic foot infection after 18 to 24 hrs by broth microdilution method; outline: as §3
Klebsiella pneumoniae = test: Antibacterial activity against Klebsiella pneumoniae isolated from patient with diabetic foot infection assessed as percent resistant isolates after 18 to 24 hrs by broth microdilution method; outline: as §4
Streptococcus pyogenes = test: Antibacterial activity against Streptococcus pyogenes isolated from patient with diabetic foot infection assessed as percent resistant isolates after 18 to 24 hrs by broth microdilution method
Outline: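 Isolates subcultured on Trypticase soy blood agar. MICs by broth microdilution in cation-adjusted Mueller-Hinton broth with lysed horse blood, in in-house trays of serial twofold drug dilutions stored at −70°C. Colonies from overnight growth were suspended to a final inoculum of about 5 × 10^5 CFU/ml. Read after 18–24 h at 37°C.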

Providencia rettgeri [14] = test: Antibacterial activity against Proteus rettgeri isolated from patient with diabetic foot infection after 18 to 24 hrs by broth microdilution method; outline: as §3
Corynebacterium simulans [15] = test: Antibacterial activity against Corynebacterium simulans isolated from patient with diabetic foot infection assessed as percent resistant isolates after 48 hrs by broth microdilution method
Outline: (§5)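 Isolates subcultured on Trypticase soy blood agar. Broth microdilution in cation-adjusted Mueller-Hinton broth with lysed horse blood, using in-house twofold dilution trays stored at −70°C. Inoculum from overnight colonies at about 5 × 10^5 CFU/ml final. Read after 18 to 24 h at 37°C, up to 48 h for some Corynebacterium strains.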

[16] = system: Corynebacterium minutissimum; test: Antibacterial activity against Corynebacterium minutissimum isolated from patient with diabetic foot infection assessed as percent resistant isolates after 48 hrs by broth microdilution method; outline: as §5
Pseudomonas aeruginosa [17] = test: Antibacterial activity against Pseudomonas aeruginosa isolated from patient with diabetic foot infection assessed as percent resistant isolates after 18 to 24 hrs by broth microdilution method; outline: as §4
[18] = system: Corynebacterium amycolatum; test: Antibacterial activity against Corynebacterium amycolatum isolated from patient with diabetic foot infection assessed as percent resistant isolates after 48 hrs by broth microdilution method; outline: as §5
[19] = system: Corynebacterium aurimucosum; test: Antibacterial activity against Corynebacterium aurimucosum isolated from patient with diabetic foot infection assessed as percent resistant isolates after 48 hrs by broth microdilution method; outline: as §5

| Compound | Activity [1] | MIC50 (Corynebacterium simulans [2]) | MIC90 (Corynebacterium simulans [2]) | MIC50 [3] | MIC90 [3] | MIC50 [4] | MIC90 [4] | Activity (Streptococcus agalactiae) | Activity (Providencia rettgeri [5]) | MIC50 (Staphylococcus aureus [6]) | MIC90 (Staphylococcus aureus [6]) | MIC50 [7] | MIC90 [7] | Activity (Enterobacter cloacae) | MIC50 [9] | MIC90 [9] | MIC50 [10] | MIC90 [10] | Activity (Staphylococcus aureus [11]) | Activity [12] | also measured |
| --- | --- | --- | --- | --- | --- | --- | --- | --- | --- | --- | --- | --- | --- | --- | --- | --- | --- | --- | --- | --- | --- |
| C[C@@H](O)[C@H]1C(=O)N2C(C(=O)O)=C(S[C@@H]3CN[C@H](C(=O)Nc4cccc(C(=O)O)c4)C3)[C@H](C)[C@H]12 [ERTAPENEM] | 0% | 0.5 µg/mL (≈ 1.05 µM) | 1 µg/mL (≈ 2.1 µM) | 1 µg/mL (≈ 2.1 µM) | 32 µg/mL (≈ 67.3 µM) | 2 µg/mL (≈ 4.21 µM) | 8 µg/mL (≈ 16.8 µM) | 0% | 0% | 0.125 µg/mL (≈ 0.263 µM) | 0.25 µg/mL (≈ 0.526 µM) | 1 µg/mL (≈ 2.1 µM) | 32 µg/mL (≈ 67.3 µM) | 0% | 1 µg/mL (≈ 2.1 µM) | 32 µg/mL (≈ 67.3 µM) | ≤ 0.015 µg/mL | ≤ 0.015 µg/mL | 100% | 67% | MIC50 [8]: 1 µg/mL (≈ 2.1 µM); MIC90 [8]: 32 µg/mL (≈ 67.3 µM); MIC50 (Pseudomonas aeruginosa [13]): 8 µg/mL (≈ 16.8 µM); MIC90 (Pseudomonas aeruginosa [13]): 32 µg/mL (≈ 67.3 µM); MIC50 (Proteus vulgaris): ≤ 0.015 µg/mL; MIC90 (Proteus vulgaris): 0.25 µg/mL (≈ 0.526 µM); Activity (Klebsiella pneumoniae): 0%; Activity (Streptococcus pyogenes): 0%; MIC50 (Providencia rettgeri [14]): ≤ 0.015 µg/mL; MIC90 (Providencia rettgeri [14]): 0.25 µg/mL (≈ 0.526 µM) |
| C[C@@H](O)[C@H]1C(=O)N2C(C(=O)O)=C(SCCNC=N)C[C@H]12 [IMIPENEM ANHYDROUS] | 0% | 0.03 µg/mL (≈ 0.1 µM) | 0.125 µg/mL (≈ 0.418 µM) | 0.25 µg/mL (≈ 0.835 µM) | 32 µg/mL (≈ 107 µM) | 0.125 µg/mL (≈ 0.418 µM) | 0.5 µg/mL (≈ 1.67 µM) | 0% | 0% | ≤ 0.015 µg/mL | 0.03 µg/mL (≈ 0.1 µM) | 0.25 µg/mL (≈ 0.835 µM) | 32 µg/mL (≈ 107 µM) | 0% | 0.25 µg/mL (≈ 0.835 µM) | 32 µg/mL (≈ 107 µM) | ≤ 0.015 µg/mL | ≤ 0.015 µg/mL | 100% | 67% | Activity (Corynebacterium simulans [15]): 0%; MIC50 [8]: 0.25 µg/mL (≈ 0.835 µM); MIC90 [8]: 32 µg/mL (≈ 107 µM); MIC50 (Pseudomonas aeruginosa [13]): 2 µg/mL (≈ 6.68 µM); MIC90 (Pseudomonas aeruginosa [13]): 8 µg/mL (≈ 26.7 µM); MIC50 (Proteus vulgaris): 0.5 µg/mL (≈ 1.67 µM); MIC90 (Proteus vulgaris): 4 µg/mL (≈ 13.4 µM); Activity [16]: 30%; Activity (Pseudomonas aeruginosa [17]): 13%; Activity (Klebsiella pneumoniae): 0%; Activity (Streptococcus pyogenes): 0%; Activity [18]: 7%; MIC50 (Providencia rettgeri [14]): 0.5 µg/mL (≈ 1.67 µM); MIC90 (Providencia rettgeri [14]): 4 µg/mL (≈ 13.4 µM); Activity [19]: 30% |
| C[C@@H](O)[C@H]1C(=O)N2C(C(=O)O)=C(S[C@@H]3CN[C@H](C(=O)N(C)C)C3)[C@H](C)[C@H]12 [MEROPENEM] | 0% | 0.125 µg/mL (≈ 0.326 µM) | 0.25 µg/mL (≈ 0.652 µM) | 1 µg/mL (≈ 2.61 µM) | 16 µg/mL (≈ 41.7 µM) | 1 µg/mL (≈ 2.61 µM) | 4 µg/mL (≈ 10.4 µM) | 0% | 0% | 0.06 µg/mL (≈ 0.156 µM) | 0.125 µg/mL (≈ 0.326 µM) | 1 µg/mL (≈ 2.61 µM) | 16 µg/mL (≈ 41.7 µM) | 0% | 1 µg/mL (≈ 2.61 µM) | 16 µg/mL (≈ 41.7 µM) | ≤ 0.015 µg/mL | ≤ 0.015 µg/mL | 100% | 67% | Activity (Corynebacterium simulans [15]): 0%; MIC50 (Pseudomonas aeruginosa [13]): 0.5 µg/mL (≈ 1.3 µM); MIC90 (Pseudomonas aeruginosa [13]): 4 µg/mL (≈ 10.4 µM); MIC50 (Proteus vulgaris): 0.06 µg/mL (≈ 0.156 µM); MIC90 (Proteus vulgaris): 0.125 µg/mL (≈ 0.326 µM); Activity [16]: 20%; Activity (Pseudomonas aeruginosa [17]): 7%; Activity (Klebsiella pneumoniae): 0%; Activity (Streptococcus pyogenes): 0%; Activity [18]: 7%; MIC50 (Providencia rettgeri [14]): 0.06 µg/mL (≈ 0.156 µM); MIC90 (Providencia rettgeri [14]): 0.125 µg/mL (≈ 0.326 µM); Activity [19]: 20% |
